Measured values published in publication PMC6996566 (ChemistryOpen, 2019).
Read-outs that look alike come from different tables or passages of the source.

Experiments:
Assay type in all cases: cell-based, human
A2780 = experiment: In vitro anti‐proliferative assay; conditions: read-out: A2780 (IC50); MTT, 48 h treatment; mean of triplicate determinations
How it was run: (§1)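 MTT assay: 5×10³ cells per well settled 24 h, then exposed to a concentration series of test compound or DMSO for 48 h. Medium replaced with fresh medium containing 10% MTT (5 mg/mL in PBS) for 4 h at 37 °C. Formazan dissolved in DMSO, absorbance read at 570 nm. Inhibition % = (OD DMSO − OD compound)/(OD DMSO − OD blank)×100, giving IC50.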

Hela = experiment: In vitro anti‐proliferative assay; conditions: read-out: Hela (IC50); MTT, 48 h treatment; mean of triplicate determinations
How it was run: as §1

HUVEC = experiment: In vitro anti‐proliferative assay
How it was run: as §1

A2780 cells = experiment: Nitrite measurement in vitro; conditions: 100 μM compound, 150 min, Griess reagent
How it was run: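 A2780 cells (1×10⁷ per 10 cm dish) were exposed to 100 μM test compound for 150 min, then harvested and lysed in RIPA buffer for 30 min on ice. Lysates were mixed with Griess reagent for 30 min in the dark and read at 540 nm. Nitrite was quantified against a sodium nitrite standard curve, with diluent-treated cells as background. Mean ± SD of three independent experiments.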

| IC50 (A2780) [nM] | IC50 (Hela) [nM] | Molecule | IC50 (HUVEC; read-out: HUVEC (IC50), MTT, 48 h treatment, mean of triplicate determinations) [µM] | IC50 (HUVEC; Homo sapiens, HUVEC, 48 h, read-out: HUVEC (IC50, μM)) [µM] | intracellular NO production, presented as nitrite in the cell lysates (A2780 cells) |
| --- | --- | --- | --- | --- | --- |
| 1920 | 3050 | 3‐Phenylsulfonyl‐4‐hydroxylethoxyl‐1,2,5‐oxadiazole 2‐Oxide [compound 21] | 1.48 |  |  |
|  |  | COc1cc2c(cc1O)CC[C@@H]1[C@@H]2CC[C@]2(C)[C@@H](O)CC[C@@H]12 [compound 3, 2‐methoxyestradiol] |  | 1.35 | hardly detected |
